What was measured:
[1] = system: RAW264.7; assay: Antiinflammatory activity in mouse RAW264.7 cells assessed as inhibition of LPS-induced COX2 protein expression at 10 uM by Western blotting analysis; type: functional
Procedure, shortened: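 RAW264.7 macrophages (ATCC) stimulated with LPS and treated at 10 μM. iNOS and COX-2 protein levels were quantified by immunoblot and expressed as % of LPS-only control cells (100%). Means ± SEM, n = 6.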

[2] = system: RAW264.7; assay: Antiinflammatory activity in mouse RAW264.7 cells assessed as residual LPS-induced iNOS protein level at 10 uM by Western blotting analysis
[3] = system: MDA-MB-231; assay: Cytotoxicity against human MDA-MB-231 cells by MTT assay; type: functional, cell-based
[4] = system: MCF7; assay: Cytotoxicity against human MCF7 cells by MTT assay; type: functional, cell-based
[5] = system: HepG2; assay: Cytotoxicity against human HepG2 cells by MTT assay; type: functional, cell-based
[6] = system: beta-actin protein expression; assay: Toxicity in mouse RAW264.7 cells assessed as inhibition of beta-actin protein expression at 10 uM by Western blotting analysis; values are per cent of control
[7] = Cytotoxicity against human Hep3B cells by MTT assay; type: functional, cell-based, Hep 3B2

C[C@@H]([C@H]1CC[C@H]2[C@@H]3CCC4=CC(=O)C=C[C@]4(C)[C@H]3CC[C@]12C)[C@H]1CC[C@H](C)C(=O)O1 [MINABEOLIDE 4]
COX-2 expression (% of LPS control) at 10 µM [1]: 22.4% | residual iNOS protein level at 10 µM [2]: 23.2%

CC(=O)OC[C@]12CC[C@H]3[C@@H](CCC4=CC(=O)C=C[C@@]43C)[C@@H]1CC[C@@H]2[C@H](C)[C@H]1C[C@H](C)[C@H](C)C(=O)O1 [PARAMINABEOLIDE B]
IC50 [3]: 19.3 µM | IC50 [4]: 14.9 µM | residual iNOS protein level at 10 µM [2]: 7.3%

CC(=O)OC[C@]12CC[C@H]3[C@@H](CCC4=CC(=O)C=C[C@@]43C)[C@@H]1CC[C@@H]2[C@H](C)[C@H]1CC[C@H](C)C(=O)O1 [MINABEOLIDE 5]
COX-2 expression (% of LPS control) at 10 µM [1]: 31.3% | residual iNOS protein level at 10 µM [2]: 6.3%

CC(=O)OC[C@]12CC[C@H]3[C@@H](CCC4=CC(=O)C=C[C@@]43C)[C@@H]1CC[C@@H]2[C@H](C)[C@H]1CC(C)=C(C)C(=O)O1 [MINABEOLIDE 2]
COX-2 expression (% of LPS control) at 10 µM [1]: 51.2% | residual iNOS protein level at 10 µM [2]: 45.7%

C[C@H]([C@H](O)[C@@H]1OC(=O)[C@H](C)[C@@H]1C)[C@H]1CC[C@H]2[C@@H]3CCC4=CC(=O)C=C[C@]4(C)[C@H]3CC[C@]12C [PARAMINABEOLIDE D]
residual iNOS protein level at 10 µM [2]: 43.3%

CC1=C(C)C(=O)O[C@@H]([C@@H](C)[C@H]2CC[C@H]3[C@@H]4CCC5=CC(=O)C=C[C@]5(C)[C@H]4CC[C@]23C=O)C1 [PARAMINABEOLIDE A]
IC50 [5]: 8 µM | residual iNOS protein level at 10 µM [2]: 11% | residual activity at 10 µM [6]: 66.5%

CC(=O)OC[C@]12CC[C@H]3[C@@H](CCC4=CC(=O)C=C[C@@]43C)[C@@H]1CC[C@@H]2[C@H](C)[C@H](O)[C@@H]1OC(=O)[C@H](C)[C@H]1C [PARAMINABEOLIDE C]
residual iNOS protein level at 10 µM [2]: 37.9%

COc1cccc2c1C(=O)c1c(O)c3c(c(O)c1C2=O)C[C@@](O)(C(=O)CO)C[C@@H]3O[C@H]1C[C@H](N)[C@H](O)[C@H](C)O1 [DOXORUBICIN]
IC50 [7]: 0.7 µM

CC1=C(C)C(=O)O[C@@H]([C@@H](C)[C@H]2CC[C@H]3[C@@H]4CCC5=CC(=O)C=C[C@]5(C)[C@H]4CC[C@]23C)C1 [MINABEOLIDE 1]
COX-2 expression (% of LPS control) at 10 µM [1]: 18.3% | IC50 [5]: 5.2 µM | IC50 [4]: 18.7 µM | residual iNOS protein level at 10 µM [2]: 9.6%

— ChEMBL document CHEMBL1782008, “Paraminabeolides A-F, cytotoxic and anti-inflammatory marine withanolides from the soft coral Paraminabea acronocephala” (J Nat Prod, 2011)
